Rows were chosen to be rich in hits. Some 3.4% of all compounds tested hit in one or more screens of this group.
CHRM1 agonist: human M1 muscarinic receptor agonists, primary screen, Fluo-8 calcium fluorescence, CHO-K1 cells, HTS. activation, % at 3 µM. CHO-K1 hM1, agonist mode; 0% DMSO, 100% acetylcholine EC100. actives 0.33% (n = 360,000). AID 588814, 2011;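 active = activation above the run's mean compound activation plus 3 SD, cut at about 16% in these data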;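 also: peak over basal fluorescence ratio within a 140 s kinetic read after compound addition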
Target sequence (P11229 whole entry, looked up): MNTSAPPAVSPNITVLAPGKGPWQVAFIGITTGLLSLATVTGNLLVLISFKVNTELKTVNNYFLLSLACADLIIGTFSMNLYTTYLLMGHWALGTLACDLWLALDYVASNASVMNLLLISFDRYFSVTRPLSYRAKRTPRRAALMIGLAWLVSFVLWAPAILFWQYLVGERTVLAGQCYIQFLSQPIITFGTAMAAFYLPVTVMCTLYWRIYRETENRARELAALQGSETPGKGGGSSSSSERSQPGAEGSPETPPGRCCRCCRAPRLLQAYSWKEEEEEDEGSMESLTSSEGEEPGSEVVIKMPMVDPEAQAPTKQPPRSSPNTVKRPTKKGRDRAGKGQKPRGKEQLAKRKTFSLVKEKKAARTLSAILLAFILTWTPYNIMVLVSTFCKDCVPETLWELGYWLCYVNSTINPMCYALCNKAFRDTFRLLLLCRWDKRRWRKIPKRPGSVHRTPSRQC
CHRM1 antagonist: human M1 muscarinic receptor antagonists, primary screen, CHO-K1 cells, Fluo-8 calcium fluorescence, 1536-well; AID 588852, 2011; Muscarinic acetylcholine receptor M1 (Homo sapiens), P11229; inhibition, % at 3 µM; CHO-K1 hM1, ACh EC80 antagonist; actives 1.3% (n = 360,000);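 active = percent inhibition above its own plate's cutoff, namely the mean of that plate's compound wells plus 3 SD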;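 also: peak over basal fluorescence ratio during 140 s after agonist addition; 0% = ACh EC80 plus DMSO and 100% = DMSO alone without agonist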
TAAR1 agonist: human TAAR1 agonists, primary screen, Fluo-8 calcium fluorescence, CHO RD-HGA16 cells | activation, % at 3 µM | vehicle wells 0%, saturating PEA agonist 100% | actives 0.99% (n = 360,000) | Trace amine-associated receptor 1 (Homo sapiens), Q96RJ0;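 active = activation above the mean activation of all test compounds in the run plus 3 SD, cut at about 38% in these data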
Target sequence (Q96RJ0 whole entry, looked up): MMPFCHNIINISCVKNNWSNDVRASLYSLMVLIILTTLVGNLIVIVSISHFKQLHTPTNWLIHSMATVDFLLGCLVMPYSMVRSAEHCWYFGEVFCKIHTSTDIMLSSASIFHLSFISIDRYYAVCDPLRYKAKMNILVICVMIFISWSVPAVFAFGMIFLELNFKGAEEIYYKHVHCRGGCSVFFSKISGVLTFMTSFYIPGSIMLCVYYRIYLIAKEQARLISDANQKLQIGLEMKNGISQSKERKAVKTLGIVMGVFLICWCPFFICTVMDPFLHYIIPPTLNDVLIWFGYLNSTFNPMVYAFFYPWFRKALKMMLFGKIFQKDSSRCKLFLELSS
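Assay system: CHO-derived RD-HGA16 cells with stable Gα16 and human TAAR1; timing: 17-24 h seeding, 75 min 37 °C dye, 30 min RT; read-out: % activation from peak over basal fluorescence ratio, DMSO-to-PEA scaled; measured by: kinetic Fluo-8 calcium fluorescence; benchmarks: low control DMSO, high control PEA (EC100); doses: 3 µM single concentration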
TAAR1 antag: human TAAR1 antagonists, primary screen, Fluo-8 calcium fluorescence, CHO RD-HGA16 cells | antagonist | inhibition, % at 3 µM | Trace amine-associated receptor 1 (Homo sapiens), Q96RJ0 | actives 1.5% (n = 360,000);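 active = inhibition above a per-plate cutoff, the mean inhibition of test compounds on that plate plus 3 SD, cut at about 49% in these data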;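 also: 0% = DMSO plus EC80 beta-PEA response and 100% = DMSO alone without agonist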
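Material: CHO RD-HGA16 cells bearing hTAAR1; compound dosing: one-point dosing, 3 µM nominal final; schedule: dye loading 75 min at 37 °C, then 30 min room temperature; measured by: calcium fluorescence with Fluo-8; control set: vehicle and agonist controls; replication: n of 1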
CHRM1 PAM: human M1 muscarinic receptor positive allosteric modulators, primary screen, CHO-K1 cells, Fluo-8 calcium fluorescence, 1536-well; CHO-K1 hM1, ACh EC20; 0% = ACh EC20, 100% = maximal ACh; activation, % at 3 µM; Muscarinic acetylcholine receptor M1 (Homo sapiens), P11229; actives 0.088% (n = 360,000); in the data active = activation above about 19%, passing the limit was not always enough
TAAR1 ag confirm: human TAAR1 agonists, retest of hits, confirmation, Fluo-8 calcium fluorescence, CHO RD-HGA16 cells. shares compounds with TAAR1 agonist. actives 82% (n = 2,400). activation, % at 3 µM. scaled: DMSO 0%, maximal phenethylamine 100%;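 active = activation above a cutoff set at the run's mean compound activation plus 3 SD, cut at about 39% in these data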
Ga16 ag counter: nonselective calcium mobilization agonists, CHO-Ga16 cells, counter-screen for hTAAR1 agonist project, cell-based, fluorescence, CHO-Ga16 parental line; shares compounds with TAAR1 agonist; Fluo-8 calcium fluorescence; normalized to maximal ATP response, DMSO zero; activation, % at 3 µM; actives 50% (n = 2,400); AID 651787, 2012;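 active = activation above the run cutoff, the mean activation over all tested wells plus 3 SD, cut at about 12% in these data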;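 also: 0% = DMSO wells and 100% = maximal ATP response on the peak over basal ratio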
TAAR1 desens: TAAR1 desensitization by agonist hits, confirmation, counter-screen for TAAR1 agonist project, cell-based, fluorescence, tachyphylaxis; shares compounds with TAAR1 agonist; CHO RD-HGA16 hTAAR1, Fluo-8 calcium, beta-PEA response inhibition; inhibition, % at 3 µM; actives 46% (n = 2,400); AID 651951, 2012;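 active = inhibition above the run cutoff, the mean inhibition of all test compounds plus 3 SD, cut at about 49% in these data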;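 also: beta-PEA stimulus applied at its EC80; loss of beta-PEA calcium signal after compound pretreatment read as receptor desensitization; 0% = DMSO with beta-PEA at EC80 and 100% = DMSO alone without agonist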
Ga16 nonsel ant: inhibition of ATP-evoked calcium response in CHO-Ga16 cells, counter-screen for TAAR1 agonist project, cell-based, fluorescence; shares compounds with TAAR1 agonist; CHO-Ga16 ATP-induced calcium, Fluo-8 fluorescence; inhibition, % at 3 µM; actives 39% (n = 2,400); AID 651952, 2012;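 active = inhibition above the plate's mean compound inhibition plus 3 SD, computed per plate, cut at about 22% in these data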;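 also: 0% = EC80 ATP with DMSO and 100% = DMSO wells without ATP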
The depositor's hits bear a star; nt = no result given.

SMILES	CHRM1 agonist	CHRM1 antagonist	TAAR1 agonist	TAAR1 antag	CHRM1 PAM	TAAR1 ag confirm	Ga16 ag counter	TAAR1 desens	Ga16 nonsel ant
COC(=O)[C@@]1(Sc2ccc(C)cc2)CC(=O)N(P(=O)(OC)OC)[C@@H]1c1ccccc1	nt	nt	0.6	10.2	nt	nt	nt	nt	nt
COc1cccc(C(=O)C2CCCN(Cc3ccon3)C2)c1 (stereo not given)	-14.2	-10.3	2.8	5.4	11.2	nt	nt	nt	nt
CC1(CCO)C(=O)NC(=S)NC1=O	-1.8	-12.6	3.5	-20.9	5.1	nt	nt	nt	nt
C[C@@H]1COc2cccc(N3CCN(C)CC3)c2S(=O)(=O)N1	nt	nt	1.9	-11.6	nt	nt	nt	nt	nt
Cc1ccc(C(=O)NCCN2CCC3(CC2)C(=O)NCN3c2ccccc2)cc1	nt	nt	86.5*	98.7*	nt	52.8*	41.2*	98.2*	83.9*
C[CH2][Hg][S]c1ccccc1C(=O)O	7.5	-15.6	120.1*	95.7*	8.3	44.4*	59.4*	73.0*	84.1*
COc1ccc2[nH]c(C)c(CCNCc3cccnc3)c2c1	-4.0	-12.1	9.5	-4.1	10.7	nt	nt	nt	nt
O=C(NCCN1CCC2(CC1)C(=O)NCN2c1ccccc1)c1ccc(OC(F)(F)F)cc1	nt	nt	53.6*	96.2*	nt	44.6*	40.5*	101.8*	98.3*
ClCCN(CCCl)c1ccc(C=Cc2ccncn2)cc1	-3.0	13.7	6.8	28.7	-9.8	nt	nt	nt	nt
CCCCCn1c(=O)c(C(=O)Nc2ncccc2C)c(O)c2ccccc21	-2.7	-13.1	54.1*	10.7	8.0	54.0*	86.3*	35.3	43.6*
O=S(=O)(c1ccc(Cl)cc1)N1Cc2cc(Br)ccc2-n2nncc2C1	-0.5	-3.0	-2.1	13.8	1.4	nt	nt	nt	nt
COc1ccc(-n2nnnc2C(c2ccccc2OC(F)(F)F)N2CCC3(CC2)C(=O)NCN3c2ccccc2)cc1 (stereo not given)	2.6	-30.4	3.0	18.6	7.2	nt	nt	nt	nt
S=C(NCCc1ccccc1)N1Cc2ccc(Br)cc2-n2nncc2C1	7.2	-0.2	60.5*	34.4	4.5	38.2*	2.8	21.7	19.0
CC(Cc1ccccc1)N(C)CC1C(=O)C2CCC1C2 (stereo not given)	-6.5	-16.0	56.4*	13.1	11.6	50.9*	-0.1	4.4	7.9
COc1ccccc1CCNCc1cc2c(cc1[N+](=O)[O-])OCO2	-5.9	-10.5	nt	nt	13.0	nt	3.3	nt	7.2
c1ccc2c(c1)[IH]c1ccccc1-2	-4.3	13.8	4.6	-2.3	-10.0	nt	nt	nt	nt
Cc1ccc(C2CC3CCC(C2)N3Cc2ccccc2F)cc1 (stereo not given)	-8.0	30.1	14.2	-1.4	-21.6	nt	nt	nt	nt
O=C(NCCN1CCC2(CC1)C(=O)NCN2c1ccccc1)C(c1ccccc1)c1ccccc1	nt	nt	58.2*	93.3*	nt	32.8	23.8*	76.0*	62.4*
CNCC(C)c1ccccc1 (stereo not given)	-5.7	-13.5	83.6*	59.4*	13.5	94.3*	0.9	83.0*	1.9
CC(NC1=NCCS1)c1ccccc1 (stereo not given)	-7.0	-11.0	nt	nt	5.0	nt	-0.2	nt	-0.3
Clc1ccc([C@H]2CC3CCC2N3)cn1 (stereo not given in full)	nt	nt	5.2	-33.4	nt	nt	nt	nt	nt
Cn1cccc1CNCCc1ccccc1F	-8.3	-7.7	62.9*	67.1*	4.1	101.6*	-0.7	81.9*	4.5
C[C@H]1CN([C@@H](C)CO)C(=O)CCCn2nncc2CO[C@H]1CN(C)C(=O)Oc1ccc2ccccc2c1	-6.0	-5.1	-0.7	-21.2	-3.0	nt	nt	nt	nt
CCCCCCCSc1cc(OC)c(CCNC)cc1OC	-0.8	7.3	66.8*	35.3	1.4	51.7*	21.0*	44.3	24.1*
COC(=O)C1C(OC(=O)c2ccccc2)CC2CCC1[N+]2(C)C (stereo not given)	nt	nt	1.0	-17.5	nt	nt	nt	nt	nt
SMILES	CHRM1 agonist	CHRM1 antagonist	TAAR1 agonist	TAAR1 antag	CHRM1 PAM	TAAR1 ag confirm	Ga16 ag counter	TAAR1 desens	Ga16 nonsel ant
CCC1(C)OC(c2ccccc2)=C/C(=C/C=C2C(=O)NC(=O)NC2=O)O1 (stereo not given)	23.3*	21.0	70.2*	67.9*	-6.1	20.3	23.7*	25.6	41.9*
CC[n+]1c(-c2ccccc2)c2cc(N)ccc2c2ccc(N)cc21	-8.5	-4.1	1.7	-14.9	-6.0	nt	nt	nt	nt
N#Cc1c(N2CCNCC2)nc(-c2ccco2)c2c1CCCC2	-4.4	-12.3	79.7*	48.2	7.9	96.1*	16.5*	90.5*	15.1
O=C(CCCN1CCC2(CC1)C(=O)NCN2c1ccccc1)c1ccc(F)cc1	109.4*	97.4*	153.7*	106.0*	-30.2	131.3*	115.7*	106.5*	103.1*
CC12CCC3c4ccc(OC(=O)N(CCCl)CCCl)cc4CCC3C1CCC2O (stereo not given)	5.5	7.2	3.4	18.6	-10.4	nt	nt	nt	nt
CCN(CC)c1ccc(/C=C/[N+](=O)[O-])cc1	69.9*	53.0*	226.6*	89.8*	-8.1	50.7*	58.1*	50.6*	58.8*
O=C1NC(=O)N(c2cccc(Cl)c2)C(=O)/C1=C\c1ccc(Sc2nc3ccccc3[nH]2)o1	23.5*	9.4	117.6*	75.0*	-12.7	25.7	32.3*	29.2	38.5*
COc1ccc(CNCCc2c[nH]c3ccccc23)c(OC)c1C	-1.2	-26.3	27.5	3.4	18.6	nt	nt	nt	nt
C[C@H]1CCCC(=O)CCC/C=C/c2cc(O)cc(O)c2C(=O)O1	3.4	-34.6	11.9	-21.8	10.1	nt	nt	nt	nt
COc1ccc(CNCCc2ccccc2F)c(OC)c1C	-5.5	-16.2	84.5*	73.2*	6.2	92.7*	8.0	79.6*	10.2
NC(N)=N/N=C/c1cn(-c2ccccc2)nc1-c1cccs1	-4.1	-4.8	47.0*	3.8	6.2	76.0*	7.1	35.2	12.6

Screening data: PubChem, The Scripps Research Institute Molecular Screening Center
